Test results reported in ChEMBL document CHEMBL4765301, “Discovery of novel TNNI3K inhibitor suppresses pyroptosis and apoptosis in murine myocardial infarction injury” (Eur J Med Chem, 2020).
Activity calls are given as the source filed them. The calls are words filed in the database; no cut-off is given here.

Legend:
H9c2 [1] = experiment: Inhibition of OGD-induced apoptosis in rat H9c2 cells assessed as reduction in ASC level at 0.5 to 1 uM by Western blot analysis; assay type: functional, cell-based; conditions: dose 0.5-1 µM
Summary of the method: (§1)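 H9c2 cells under OGD were treated with saline or 0.5 or 1.0 µM inhibitor. Cells were trypsinised, washed in cold PBS, lysed in RIPA with sonication and centrifuged 30 min. Total protein was quantified and separated by SDS-PAGE, then transferred to PVDF. Blots were probed with primary and secondary antibodies and detected by ECL.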

H9c2 [2] = experiment: Inhibition of OGD-induced apoptosis in rat H9c2 cells assessed as reduction in cytochromeC level by Western blot analysis; assay type: functional, cell-based; conditions: dose 0.5-1 µM; summary of the method: as §1
[3] = biological target: T1, Serine/threonine-protein kinase TNNI3K (Rattus norvegicus) (UniProt Q7TQP6); experiment: Inhibition of TNNI3K in rat H9c2 cells assessed as reduction in p38 phosphorylation at 0.5 to 1 uM by Western blot analysis; conditions: dose 0.5-1 µM
T1 sequence (whole entry): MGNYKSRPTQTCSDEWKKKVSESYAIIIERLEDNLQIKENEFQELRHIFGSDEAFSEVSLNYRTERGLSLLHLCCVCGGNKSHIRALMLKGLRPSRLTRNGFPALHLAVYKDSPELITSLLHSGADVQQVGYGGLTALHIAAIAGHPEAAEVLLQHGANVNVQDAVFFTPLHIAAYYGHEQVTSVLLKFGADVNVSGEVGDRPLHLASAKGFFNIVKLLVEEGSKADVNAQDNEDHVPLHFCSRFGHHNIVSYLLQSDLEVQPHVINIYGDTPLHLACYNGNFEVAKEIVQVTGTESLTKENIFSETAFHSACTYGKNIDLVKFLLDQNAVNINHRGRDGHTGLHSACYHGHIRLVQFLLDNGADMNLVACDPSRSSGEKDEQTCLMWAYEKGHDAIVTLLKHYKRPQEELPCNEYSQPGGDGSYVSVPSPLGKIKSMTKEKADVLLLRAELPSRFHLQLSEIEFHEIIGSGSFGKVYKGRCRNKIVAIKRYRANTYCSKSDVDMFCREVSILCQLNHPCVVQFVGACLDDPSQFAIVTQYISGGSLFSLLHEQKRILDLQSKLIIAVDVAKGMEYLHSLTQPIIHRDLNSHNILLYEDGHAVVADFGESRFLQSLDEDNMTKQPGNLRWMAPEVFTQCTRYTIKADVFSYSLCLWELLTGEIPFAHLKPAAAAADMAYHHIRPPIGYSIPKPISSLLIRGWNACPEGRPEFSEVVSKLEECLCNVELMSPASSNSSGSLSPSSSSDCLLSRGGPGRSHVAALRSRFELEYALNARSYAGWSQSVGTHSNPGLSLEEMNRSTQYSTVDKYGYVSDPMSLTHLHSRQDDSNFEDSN

H9c2 [4] = experiment: Inhibition of OGD-induced apoptosis in rat H9c2 cells assessed as late apoptotic cells at 1 uM incubated for 24 hrs by annexinV-FITC and PI staining based flow cytometry analysis (reference value: 9 %); assay type: functional
H9c2 [5] = experiment: Effect on TNNI3K expression in rat H9c2 cells at 0.5 to 1 uM by Western blot analysis; assay type: functional, cell-based; conditions: dose 0.5-1 µM; summary of the method: as §1
H9c2 [6] = experiment: Inhibition of OGD-induced apoptosis in rat H9c2 cells assessed as reduction in caspase1 activation at 0.5 to 1 uM by Western blot analysis; assay type: functional, cell-based; conditions: dose 0.5-1 µM; summary of the method: as §1
H9c2 [7] = experiment: Inhibition of OGD-induced apoptosis in rat H9c2 cells assessed as viable cells at 1 uM incubated for 24 hrs by annexinV-FITC and PI staining based flow cytometry analysis (reference value: 85 %); assay type: functional
H9c2 [8] = experiment: Inhibition of OGD-induced apoptosis in rat H9c2 cells assessed as reduction in GSDMD activation at 0.5 to 1 uM by Western blot analysis; assay type: functional, cell-based; conditions: dose 0.5-1 µM; summary of the method: as §1
Mus musculus = experiment: Cardioprotective activity in C57BL/6 mouse model of myocardial infarction assessed as reduction in scar tissue at 25 mg/kg, ip administered for 28 days and measured on day 28 by masson staining based fluorescence microscopy; assay type: functional, organism-based; conditions: time 28.0 day
Summary of the method: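 MI made in male C57BL/6 mice (5-6 weeks) by permanent LAD ligation under ip ketamine (100mg/kg)/xylazine (10mg/kg), ventilated. Groups: sham, saline (NS), inhibitor 25 mg/kg ip every two days, n=4. Hearts examined after 28 days; TTC, Masson's trichrome and H&E staining of sections for infarct, collagen/scar, LV inflammatory cells and dilatation.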

H9c2 [9] = experiment: Inhibition of OGD-induced apoptosis in rat H9c2 cells assessed as reduction in caspase1 level at 0.5 to 1 uM by immunofluorescence staining based fluorescence microscopy; assay type: functional, cell-based; conditions: dose 0.5-1 µM
Summary of the method: (§2)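 In OGD-exposed H9c2 cells treated with 0.5 or 1.0 µM inhibitor, intracellular distribution and co-localisation of caspase-1 and NLRP3 were assessed by immunofluorescence microscopy.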

H9c2 [10] = experiment: Inhibition of OGD-induced apoptosis in rat H9c2 cells assessed as necrotic cells at 1 uM incubated for 24 hrs by annexinV-FITC and PI staining based flow cytometry analysis (reference value: 2.45 %); assay type: functional
H9c2 [11] = experiment: Inhibition of OGD-induced apoptosis in rat H9c2 cells assessed as reduction in NLRP3 level at 0.5 to 1 uM by immunofluorescence staining based fluorescence microscopy; assay type: functional, cell-based; conditions: dose 0.5-1 µM; summary of the method: as §2

Question: For `CN(C)CCCN1CCc2c(sc3ncnc(Nc4ccc(N(C)C)c(NC(=O)c5ccco5)c4)c23)C1`, which inhibition (H9c2 [1]) is on record?
Answer: Active

Question: What about the inhibition (H9c2 [2]) of the same compound?
Answer: Dose-dependent effect

Question: And the inhibition [3]?
Answer: Active

Question: What about the inhibition at 1 µM (H9c2 [4]) of the same compound?
Answer: 5.02%

Question: And the inhibition (H9c2 [5])?
Answer: inactive

Question: What about the inhibition (H9c2 [6]) of the same compound?
Answer: Active

Question: What about the inhibition at 1 µM (H9c2 [7]) of the same compound?
Answer: 90.7%

Question: And the inhibition (H9c2 [8])?
Answer: Active

Question: What about the Activity (Mus musculus) of the same compound?
Answer: Active

Question: And the inhibition (H9c2 [9])?
Answer: Active

Question: What about the inhibition at 1 µM (H9c2 [10]) of the same compound?
Answer: 1.07%

Question: And the inhibition (H9c2 [11])?
Answer: Active
